Reference: ChEMBL document CHEMBL1150387, “Development and experimental validation of a docking strategy for the generation of kinase-targeted libraries” (J Med Chem, 2008)

Legend:
[1] = molecular target: RAC-alpha serine/threonine-protein kinase (Homo sapiens) (UniProt P31749); test: Inhibition of AKT1/PKBalpha at 10 uM by HTRF assay relative to control
How it was run: (§1)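 HTRF kinase assay, one panel of kinases. Inhibitor stock 50 µM in 100% DMSO; tested at 10 µM. ATP and substrate at final levels near Km. Final buffer: 50 mM Hepes/NaOH pH 7.4, 40 µM Na3VO4, 0.005% Tween-20, 1 mM DTT, MnCl2 or MgCl2 at kinase-dependent levels. Started by adding ATP/substrate. Reaction run at room temperature, time varied by kinase. Detection mix in 50 mM Hepes pH 7.4, 0.1% BSA, 150 mM KF, incubated ≥1 h at room temperature. Activity expressed as % of uninhibited control; n=2.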

[2] = molecular target: T1, Ephrin type-B receptor 4 (Homo sapiens) (UniProt P54760); test: Inhibition of EphB4 at 10 uM by HTRF assay relative to control; how it was run: as §1
T1 sequence (whole entry): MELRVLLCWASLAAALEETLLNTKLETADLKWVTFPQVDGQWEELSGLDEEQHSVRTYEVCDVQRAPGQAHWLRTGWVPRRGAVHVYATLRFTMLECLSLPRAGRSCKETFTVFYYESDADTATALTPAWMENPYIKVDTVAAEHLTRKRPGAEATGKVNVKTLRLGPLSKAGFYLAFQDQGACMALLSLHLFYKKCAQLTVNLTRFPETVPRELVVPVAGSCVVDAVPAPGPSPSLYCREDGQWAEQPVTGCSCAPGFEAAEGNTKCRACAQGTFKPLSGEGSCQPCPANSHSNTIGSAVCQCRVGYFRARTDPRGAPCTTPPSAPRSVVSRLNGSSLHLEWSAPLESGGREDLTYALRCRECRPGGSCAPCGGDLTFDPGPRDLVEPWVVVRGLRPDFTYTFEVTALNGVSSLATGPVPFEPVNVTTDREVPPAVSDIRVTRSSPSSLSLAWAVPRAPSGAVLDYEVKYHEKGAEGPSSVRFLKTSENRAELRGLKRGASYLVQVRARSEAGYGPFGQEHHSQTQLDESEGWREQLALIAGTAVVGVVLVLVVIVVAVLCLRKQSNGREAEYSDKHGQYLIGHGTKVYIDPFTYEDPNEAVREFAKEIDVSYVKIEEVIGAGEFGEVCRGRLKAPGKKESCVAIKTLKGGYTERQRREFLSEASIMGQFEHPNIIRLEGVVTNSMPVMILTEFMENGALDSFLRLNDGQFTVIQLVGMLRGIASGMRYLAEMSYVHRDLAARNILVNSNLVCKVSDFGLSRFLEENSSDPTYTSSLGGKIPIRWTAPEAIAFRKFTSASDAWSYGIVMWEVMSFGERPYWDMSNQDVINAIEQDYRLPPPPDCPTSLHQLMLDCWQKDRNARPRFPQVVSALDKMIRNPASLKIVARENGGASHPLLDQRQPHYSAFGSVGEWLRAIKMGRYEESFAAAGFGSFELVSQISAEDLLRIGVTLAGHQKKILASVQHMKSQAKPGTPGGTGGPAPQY

[3] = molecular target: Insulin-like growth factor 1 receptor (Homo sapiens) (UniProt P08069); test: Inhibition of IGF1R at 10 uM by HTRF assay relative to control; how it was run: as §1
[4] = Inhibition of AMPKalpha at 10 uM by HTRF assay relative to control; how it was run: as §1
[5] = molecular target: Tyrosine-protein kinase Lck (Homo sapiens) (UniProt P06239); test: Inhibition of Lck at 10 uM by HTRF assay relative to control; how it was run: as §1
[6] = molecular target: T2, Serine/threonine-protein kinase Chk1 (Homo sapiens) (UniProt O14757); test: Inhibition of CHK1 at 10 uM by HTRF assay relative to control; how it was run: as §1
T2 sequence (whole entry): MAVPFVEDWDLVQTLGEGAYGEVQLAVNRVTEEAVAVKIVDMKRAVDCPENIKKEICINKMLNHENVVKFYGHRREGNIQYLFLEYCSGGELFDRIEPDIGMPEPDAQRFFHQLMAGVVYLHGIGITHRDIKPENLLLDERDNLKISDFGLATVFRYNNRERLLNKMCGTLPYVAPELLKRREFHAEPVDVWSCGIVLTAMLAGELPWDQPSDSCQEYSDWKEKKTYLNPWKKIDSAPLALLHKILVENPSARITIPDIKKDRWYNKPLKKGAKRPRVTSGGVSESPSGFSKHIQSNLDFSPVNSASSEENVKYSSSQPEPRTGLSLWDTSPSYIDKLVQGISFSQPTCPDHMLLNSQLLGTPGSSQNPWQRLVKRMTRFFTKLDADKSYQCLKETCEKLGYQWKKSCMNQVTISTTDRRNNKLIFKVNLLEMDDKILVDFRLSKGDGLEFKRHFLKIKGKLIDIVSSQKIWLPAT

[7] = molecular target: Rho-associated protein kinase 2 (Homo sapiens) (UniProt O75116); test: Inhibition of ROCK2 at 10 uM by HTRF assay relative to control; how it was run: as §1
[8] = Inhibition of PKA at 10 uM by HTRF assay relative to control; how it was run: as §1
[9] = molecular target: Cyclin-dependent kinase 1 (Homo sapiens) (UniProt P06493); test: Inhibition of CDK1 at 10 uM by HTRF assay relative to control; how it was run: as §1
[10] = molecular target: Platelet-derived growth factor receptor beta (Homo sapiens) (UniProt P09619); test: Inhibition of PDGFRbeta at 10 uM by HTRF assay relative to control; how it was run: as §1
Sequence of Platelet-derived growth factor receptor beta (Homo sapiens) (P09619 whole entry): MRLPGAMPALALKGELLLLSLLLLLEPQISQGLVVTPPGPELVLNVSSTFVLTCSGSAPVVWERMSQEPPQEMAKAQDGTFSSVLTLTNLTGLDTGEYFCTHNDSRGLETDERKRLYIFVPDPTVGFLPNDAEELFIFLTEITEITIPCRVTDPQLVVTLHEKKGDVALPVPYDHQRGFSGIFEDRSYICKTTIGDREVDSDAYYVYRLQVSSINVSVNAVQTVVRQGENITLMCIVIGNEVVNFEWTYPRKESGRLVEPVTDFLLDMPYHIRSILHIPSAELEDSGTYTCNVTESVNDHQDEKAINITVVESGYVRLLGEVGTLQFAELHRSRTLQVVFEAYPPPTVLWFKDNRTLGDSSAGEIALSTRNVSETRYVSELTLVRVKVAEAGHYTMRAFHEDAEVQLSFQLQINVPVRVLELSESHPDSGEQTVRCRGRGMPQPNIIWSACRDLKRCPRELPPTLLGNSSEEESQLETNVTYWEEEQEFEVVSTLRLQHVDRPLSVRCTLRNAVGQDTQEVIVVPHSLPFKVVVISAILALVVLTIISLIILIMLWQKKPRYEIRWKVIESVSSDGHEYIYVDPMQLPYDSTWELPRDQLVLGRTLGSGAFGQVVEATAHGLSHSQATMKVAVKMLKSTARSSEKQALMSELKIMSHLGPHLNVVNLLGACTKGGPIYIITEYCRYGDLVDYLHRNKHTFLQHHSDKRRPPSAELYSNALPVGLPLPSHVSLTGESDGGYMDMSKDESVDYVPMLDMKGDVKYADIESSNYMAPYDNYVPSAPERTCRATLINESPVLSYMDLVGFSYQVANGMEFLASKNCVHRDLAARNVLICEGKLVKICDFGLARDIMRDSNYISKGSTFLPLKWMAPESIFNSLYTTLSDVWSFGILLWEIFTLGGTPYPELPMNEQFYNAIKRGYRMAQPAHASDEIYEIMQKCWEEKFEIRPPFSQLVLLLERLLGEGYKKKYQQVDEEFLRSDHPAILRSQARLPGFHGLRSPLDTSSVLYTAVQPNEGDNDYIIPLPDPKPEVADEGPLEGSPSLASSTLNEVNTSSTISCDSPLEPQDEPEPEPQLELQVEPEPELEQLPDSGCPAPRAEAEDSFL

Sequence of Cyclin-dependent kinase 1 (Homo sapiens) (P06493 whole entry, looked up): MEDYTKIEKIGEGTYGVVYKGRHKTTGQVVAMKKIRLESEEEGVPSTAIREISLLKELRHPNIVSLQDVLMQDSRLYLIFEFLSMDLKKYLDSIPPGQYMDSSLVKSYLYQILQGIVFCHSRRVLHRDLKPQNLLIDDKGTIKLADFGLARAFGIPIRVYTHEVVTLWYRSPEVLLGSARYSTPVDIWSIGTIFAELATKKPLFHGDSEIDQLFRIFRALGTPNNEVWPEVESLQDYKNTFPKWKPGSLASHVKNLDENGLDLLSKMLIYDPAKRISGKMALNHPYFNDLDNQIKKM
Sequence of Insulin-like growth factor 1 receptor (Homo sapiens) (P08069 31-736 limits assumed): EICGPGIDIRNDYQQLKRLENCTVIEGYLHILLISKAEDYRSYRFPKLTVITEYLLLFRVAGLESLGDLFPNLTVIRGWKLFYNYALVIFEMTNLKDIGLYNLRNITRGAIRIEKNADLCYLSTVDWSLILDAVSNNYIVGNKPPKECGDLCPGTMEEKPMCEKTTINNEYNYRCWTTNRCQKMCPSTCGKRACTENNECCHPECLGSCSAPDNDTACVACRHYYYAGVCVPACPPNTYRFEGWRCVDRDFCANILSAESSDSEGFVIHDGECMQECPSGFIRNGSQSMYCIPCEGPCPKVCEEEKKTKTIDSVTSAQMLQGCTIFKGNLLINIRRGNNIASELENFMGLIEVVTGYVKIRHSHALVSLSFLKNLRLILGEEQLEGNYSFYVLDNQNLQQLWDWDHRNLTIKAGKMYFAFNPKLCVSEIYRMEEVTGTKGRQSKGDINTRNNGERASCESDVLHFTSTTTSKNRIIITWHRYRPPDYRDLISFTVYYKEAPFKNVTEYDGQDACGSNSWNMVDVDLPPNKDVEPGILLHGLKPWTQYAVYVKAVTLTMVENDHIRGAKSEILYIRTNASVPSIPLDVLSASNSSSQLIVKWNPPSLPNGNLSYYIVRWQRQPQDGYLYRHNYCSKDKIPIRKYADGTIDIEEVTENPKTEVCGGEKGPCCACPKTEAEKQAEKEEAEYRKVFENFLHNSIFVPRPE
Sequence of Insulin-like growth factor 1 receptor (Homo sapiens) (P08069 741-1367 limits assumed): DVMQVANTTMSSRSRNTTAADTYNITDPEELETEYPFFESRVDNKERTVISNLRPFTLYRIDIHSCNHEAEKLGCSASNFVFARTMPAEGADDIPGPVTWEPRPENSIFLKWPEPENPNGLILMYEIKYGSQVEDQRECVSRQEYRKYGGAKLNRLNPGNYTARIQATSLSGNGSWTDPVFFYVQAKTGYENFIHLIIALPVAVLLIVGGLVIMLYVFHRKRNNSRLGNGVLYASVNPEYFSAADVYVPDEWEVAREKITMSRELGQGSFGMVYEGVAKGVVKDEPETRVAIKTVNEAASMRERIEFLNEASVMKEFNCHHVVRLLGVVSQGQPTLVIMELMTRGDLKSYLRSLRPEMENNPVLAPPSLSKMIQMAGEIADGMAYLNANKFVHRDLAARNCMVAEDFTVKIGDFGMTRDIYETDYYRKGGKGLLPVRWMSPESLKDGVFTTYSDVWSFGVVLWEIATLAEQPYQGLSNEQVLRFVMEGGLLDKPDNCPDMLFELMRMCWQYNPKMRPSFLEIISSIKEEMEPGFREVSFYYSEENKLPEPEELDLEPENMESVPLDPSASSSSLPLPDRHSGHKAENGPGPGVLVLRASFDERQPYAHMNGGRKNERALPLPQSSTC
Sequence of RAC-alpha serine/threonine-protein kinase (Homo sapiens) (P31749 whole entry): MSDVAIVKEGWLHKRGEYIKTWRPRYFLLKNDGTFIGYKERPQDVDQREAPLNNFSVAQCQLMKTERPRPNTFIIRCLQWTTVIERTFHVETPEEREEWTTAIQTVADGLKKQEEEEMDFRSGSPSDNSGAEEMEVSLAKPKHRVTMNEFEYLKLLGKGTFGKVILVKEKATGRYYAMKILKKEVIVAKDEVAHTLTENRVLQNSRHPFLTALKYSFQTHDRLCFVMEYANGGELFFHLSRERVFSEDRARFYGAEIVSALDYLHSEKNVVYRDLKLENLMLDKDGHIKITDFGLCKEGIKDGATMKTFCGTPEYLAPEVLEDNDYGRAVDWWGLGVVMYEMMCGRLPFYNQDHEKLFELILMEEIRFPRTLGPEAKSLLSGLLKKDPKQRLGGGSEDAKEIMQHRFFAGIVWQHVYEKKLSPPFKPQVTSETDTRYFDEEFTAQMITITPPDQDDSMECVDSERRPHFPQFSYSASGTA
Sequence of Tyrosine-protein kinase Lck (Homo sapiens) (P06239 2-509 limits assumed): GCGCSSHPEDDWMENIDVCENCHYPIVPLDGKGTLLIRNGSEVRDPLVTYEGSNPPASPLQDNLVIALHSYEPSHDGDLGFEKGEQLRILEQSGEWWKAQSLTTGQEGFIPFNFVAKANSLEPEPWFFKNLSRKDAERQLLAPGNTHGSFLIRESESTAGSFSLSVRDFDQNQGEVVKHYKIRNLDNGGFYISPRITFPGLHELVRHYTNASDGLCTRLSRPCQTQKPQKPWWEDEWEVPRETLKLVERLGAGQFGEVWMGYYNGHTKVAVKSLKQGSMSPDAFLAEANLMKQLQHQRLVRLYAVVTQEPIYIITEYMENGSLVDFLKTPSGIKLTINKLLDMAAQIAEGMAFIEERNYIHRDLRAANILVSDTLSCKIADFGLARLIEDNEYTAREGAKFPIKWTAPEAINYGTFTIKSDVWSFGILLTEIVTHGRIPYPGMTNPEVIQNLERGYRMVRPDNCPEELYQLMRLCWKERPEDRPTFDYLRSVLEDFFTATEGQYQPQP

| Compound | inhibition [1] | inhibition [2] | inhibition [3] | inhibition [4] | inhibition [5] | inhibition [6] | inhibition [7] | inhibition [8] | inhibition [9] | inhibition [10] |
| --- | --- | --- | --- | --- | --- | --- | --- | --- | --- | --- |
| O=C(C1CCN(c2nccc(Nc3ccccc3)n2)CC1)N1CC[C@@H](O)C1 | 0% | 0% | 0% | 7% | 0% | 4% | 0% | 0% | 0% | 6% |
| COC[C@@H]1CCCN1C(=O)[C@@H]1CCCN1c1nccc(Nc2ccccc2)n1 | 0% | 0% | 0% | 15% | 0% | 1% | 3% | 0% | 3% | 8% |
| COc1cccc(Nc2cc(N3CCC[C@H]3C(=O)NCCN3CCCCC3)nc(N)n2)c1 | 2% | 0% | 1% | 0% | 0% | 3% | 0% | 0% | 0% | 8% |
| O=C(NC[C@@H]1CCCO1)c1cccc(Nc2nccc(Nc3ccc4ncsc4c3)n2)c1 | 0% | 57% | 83% | 36% | 84% | 2% | 19% | 4% | 11% | 98% |
| CN(CCCn1ccnc1)C(=O)[C@@H]1CCCN1c1nccc(Nc2ccccc2)n1 | 0% | 0% | 0% | 15% | 0% | 0% | 1% | 0% | 0% | 11% |
| O=C(NCCc1ccc(O)cc1)c1cccc(Nc2nccc(Nc3ccc4ncsc4c3)n2)c1 | 0% | 0% | 2% | 8% | 1% | 0% | 11% | 0% | 0% | 89% |
| CN(C)CC(C)(C)CNC(=O)C1CCN(c2cc(N3CCOCC3)nc(N)n2)CC1 | 0% | 0% | 0% | 11% | 0% | 8% | 0% | 0% | 0% | 6% |
| Nc1nc(N2CCOCC2)cc(N2CCC(C(=O)NCc3cccs3)CC2)n1 | 0% | 0% | 0% | 5% | 0% | 1% | 1% | 0% | 0% | 8% |
| CN(CCc1ccccn1)C(=O)c1cccc(Nc2nccc(Nc3ccc4ncsc4c3)n2)c1 | 0% | 17% | 50% | 16% | 37% | 0% | 7% | 1% | 0% | 91% |
| Nc1nc(N2CCOCC2)cc(N2CCC(C(=O)NCCc3ccc(O)cc3)CC2)n1 | 2% | 0% | 0% | 12% | 0% | 3% | 0% | 0% | 0% | 0% |
| COC(=O)C(CO)NC(=O)[C@@H]1CCCN1c1nccc(Oc2cccc(C)c2)n1 (stereo not given in full) | 0% | 0% | 0% | 0% | 0% | 1% | 0% | 0% | 0% | 0% |
| Nc1nc(Nc2ccc(C(=O)NCCc3ccncc3)cc2)cc(N2CCOCC2)n1 | 2% | 0% | 0% | 0% | 0% | 2% | 1% | 3% | 0% | 13% |
| COC[C@@H]1CCCN1C(=O)[C@@H]1CCCN1c1cc(Nc2cccc(OC)c2)nc(N)n1 | 0% | 0% | 5% | 2% | 0% | 1% | 0% | 0% | 5% | 4% |
| COc1cccc(Nc2cc(Nc3cccc(C(=O)NCCCn4ccnc4)c3)nc(N)n2)c1 | 1% | 0% | 8% | 8% | 0% | 5% | 12% | 13% | 2% | 7% |

Continued, values first:

| inhibition [1] | inhibition [2] | inhibition [3] | inhibition [4] | inhibition [5] | inhibition [6] | inhibition [7] | inhibition [8] | inhibition [9] | inhibition [10] | Compound |
| --- | --- | --- | --- | --- | --- | --- | --- | --- | --- | --- |
| 1% | 0% | 0% | 6% | 0% | 3% | 0% | 2% | 0% | 5% | Cc1cccc(Oc2ccnc(N3CCN(C(=O)c4c(C)noc4C)CC3)n2)c1 |
| 0% | 0% | 0% | 0% | 0% | 0% | 0% | 0% | 0% | 11% | Cc1cccc(Oc2ccnc(N3CCC[C@H]3C(=O)NCc3cccnc3)n2)c1 |
| 0% | 0% | 8% | 9% | 0% | 3% | 0% | 0% | 0% | 7% | Cc1cccc(Oc2ccnc(N3CCC[C@H]3C(=O)NCCCn3ccnc3)n2)c1 |
| 0% | 0% | 0% | 0% | 0% | 1% | 22% | 0% | 0% | 48% | Cc1cccc(N(C)c2cc(Nc3ccc(CC(=O)Nc4ccc5ncsc5c4)cc3)ncn2)c1 |
| 0% | 0% | 3% | 19% | 0% | 3% | 1% | 0% | 0% | 10% | Cc1cccc(Nc2ncnc3c2CN(C(=O)c2ccc(N(C)C)c4ccccc24)CC3)c1 |
| 0% | 0% | 0% | 1% | 0% | 5% | 0% | 0% | 0% | 7% | O=C(c1nc(SCc2ccc(Cl)cc2)n2ccccc12)N1CCN(c2ncnc3c2CN(Cc2ccccc2)CC3)CC1 |
| 2% | 0% | 0% | 6% | 26% | 3% | 2% | 0% | 0% | 32% | Cc1cccc(Nc2cc(Nc3cccc(C(=O)N(CC(C)O)CC(C)O)c3)ncn2)c1 (stereo not given) |
| 0% | 0% | 0% | 5% | 24% | 0% | 0% | 0% | 0% | 37% | Cc1cccc(N(C)c2cc(Nc3cccc(C(=O)NCCCn4ccnc4)c3)ncn2)c1 |
| 0% | 0% | 0% | 3% | 0% | 4% | 0% | 0% | 0% | 1% | Cc1cccc(N(C)c2cc(N3CCN(C(=O)Cc4c[nH]c5ccccc45)CC3)ncn2)c1 |
| 0% | 0% | 0% | 4% | 0% | 2% | 0% | 0% | 0% | 6% | COc1ccc(-c2noc(CN3CCN(c4cc(Nc5cccc(O)c5)ncn4)CC3)n2)cc1 |
| 1% | 0% | 0% | 13% | 0% | 9% | 2% | 0% | 0% | 3% | COc1cccc(Nc2cc(Nc3cccc(C(=O)N(C)CCc4ccccn4)c3)nc(N)n2)c1 |
